INS promoter act – TRM-6 insulin promoter activation; TRM-6 cells, insulin promoter eGFP reporter, imaging; plate-scaled: unstimulated 0, stimulated control 100; activation, % at 2 µM; 130,000 tested, 0.81% active; AID 1296;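 active = activation at 2 µM above a set limit, confirmed on inspection of the cell images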;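 also: share of cells whose green reporter signal exceeds an intensity cutoff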
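Test system: human fetal islet-derived TRM-6 cells with tamoxifen-inducible insulin promoter–eGFP reporter; schedule: overnight tamoxifen, then two-day compound incubation at 37 °C; measured by: high-content imaging of fixed cells with Hoechst nuclear stain; evaluation: percent cells above green-intensity threshold, converted to percent activation versus plate controls; control set: stimulated and unstimulated wells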
The depositor's hits bear a star. This is one part of a sample in which hits are shown more often than they occur.

SMILES	INS promoter act
CCCCCNC(=O)c1cc(S(=O)(=O)N2CCCCC2)ccc1F	254*
CCn1c(Cc2ccc(OC)cc2)nnc1SCC(=O)Nc1cccc(C(=O)OC)c1	443*
O=C(NCCN1CCOCC1)c1ccc(Cl)cc1[N+](=O)[O-]	7
CCOC(=O)N1CCN(C(=O)CSc2ncccn2)CC1	186*
Cc1cc(C)c(C)c(S(=O)(=O)NNC(=O)c2cccc(S(=O)(=O)N3CCOCC3)c2)c1C	3
CCN(CC)c1ccc(C=C2C(=O)OC(c3ccccc3)OC2=O)cc1 (configuration not stated)	312*
N/C(=N\OC(=O)Oc1ccccc1)c1ccc(Br)cc1	493*
O=C1C(Cl)=C(NCC2CCCO2)C(=O)N1CCc1ccccc1 (configuration not stated)	608*
COc1cc(C(C)=O)ccc1COc1ccc(C(=O)OC(C)C(=O)NC(N)=O)cc1OC (configuration not stated)	-9
CCOC(=O)c1ccc(NC(=O)C(=O)NCc2ccc(/C=C(/C#N)C(=O)NCCOC)o2)cc1	-7
N/C(COc1ccccc1)=N\NS(=O)(=O)c1ccccc1	-8
CC(=O)N/C(=C/c1ccc2c(c1)OCO2)C(=O)NCCO	7
CCCn1ncc([C@@H]2C[C@H]3CN(Cc4cccc(Cl)c4)C(=O)[C@]34CCCN24)c1C	133
COC(=O)c1sccc1NC(=O)c1ccco1	169
O=C(NC1CCCCC1)C(c1cccs1)N(C(=O)c1ccccn1)c1ccccc1 (configuration not stated)	179
Nc1ccc(C(=O)OC2CCOC2=O)cc1[N+](=O)[O-] (configuration not stated)	-7
N#Cc1c(-c2ccccc2Cl)noc1/C=C/Nc1ccc(C(=O)O)cc1	107
CCCN(CCC)C1=N/C(=C\c2ccco2)C(=O)N1c1ccccc1	0
Cc1nc(SCC(=O)N2CCc3ccccc32)n[nH]1	4
COCCN(C(=O)/C=C/c1ccccc1)c1nnc(-c2cccnc2)s1	-5
CCOC(=O)N1CCN(C(=O)c2ccccc2NC(C)=O)CC1	4
Cc1ccc(C(=O)NC(=C(Cl)Cl)S(=O)(=O)c2ccc(Cl)cc2)cc1	129
O=C1NC(=O)C(CC(=O)N(Cc2cccs2)C2(C(=O)NC3CCCCC3)CCCCC2)N1 (configuration not stated)	6
CCCCn1c(CN(C)Cc2ccccc2)nc2c1c(=O)n(C)c(=O)n2C	-71
COc1ccc(-c2cc(C(F)(F)F)nc(SCC(=O)NCc3cccs3)n2)cc1OC	-6
SMILES	INS promoter act
Cc1n[nH]c(C)c1Sc1ccccc1N=Cc1cc([N+](=O)[O-])ccc1O	-10
Cc1nnc(SCCN2CCOCC2)c2nn(-c3ccccc3F)c(C)c12	8
COc1cc2nc(CN3CCN(S(=O)(=O)c4ccc(Cl)cc4)CC3)[nH]c(=O)c2cc1OC	0
Cc1ccc(C)c(NC(=O)Cn2nc([N+](=O)[O-])c(Br)c2C)c1	0
CSc1ccc(/C=N/NC(=O)CNc2ccc3ccccc3c2)cc1	369*
CCn1cnc2sc(C)c(C)c2c1=O	-7
CC1(C)CC(=O)c2cc(C(=O)N3CCCCC3)c(=O)n(-c3ccc(Cl)cc3)c2C1	164*
O=C(O)CCn1nnc(-c2cccs2)n1	0
CC(CN(C)Cc1ccccc1)OC(=O)c1ccc2c(c1)OCCO2 (configuration not stated)	-4
CCOC(=O)CCC(=O)c1c(C)oc2ccc(OC)cc12	50
CCOc1cc2[nH]c(=S)n(CCC(=O)NCc3ccc(OC)cc3)c(=O)c2cc1OCC	8
Clc1ccc(OCCSc2ncccn2)cc1	-66
COc1cc(NC(=O)c2ccc3c(c2)OCO3)c2ncccc2c1	412*
CN(C)S(=O)(=O)c1ccc(C(=O)Nc2nc(-c3cc4ccccc4o3)cs2)cc1	8
CCc1ccc(C(=O)COC(=O)c2n[nH]c3ccccc23)cc1	0
Cc1noc(C)c1CSc1nc2ccccc2s1	3
O=C(NCc1ccco1)C1CCCN1S(=O)(=O)c1ccc2ccccc2c1 (configuration not stated)	-6
COc1ccc(Br)cc1CNC(=O)C1CCN(S(=O)(=O)N2CCCCC2)CC1	169*
CCCCNC(=O)COC(=O)c1ccc(SC)cc1OC	0
COCCN(C(=S)Nc1ccc(C)cc1C)C(C)c1ccco1 (configuration not stated)	0
Nc1c(-c2ccccc2)c(CN2CCOCC2)nn1-c1ccc(C(=O)O)cc1	-9
Cc1cc(NC(=O)/C=C/c2ccc(F)cc2)n(-c2nc3ccccc3[nH]2)n1	-10
Cc1csc(SCC(=O)c2c(N)n(C)c(=O)n(C)c2=O)n1	-9
COc1cccc(/C=N/NC(=O)c2nc(-c3ccccc3)cc(-c3ccccc3)n2)c1	-3
Cc1ccc(C(=O)N/C(=C\c2cccs2)C(=O)NC2CCCCC2)cc1	400*
SMILES	INS promoter act
Cc1ccccc1N(CC(=O)NCC1CCCO1)C(=O)C1(C)CC(=O)N=C2C=CC=CN21 (configuration not stated)	-4
N#C/C(C(=O)N1CCOCC1)=C1/SC(Cc2ccccc2Cl)C(=O)N1c1ccccc1 (configuration not stated)	107
COCCn1c(-c2ccc(OC)cc2)cnc1SCC(=O)Nc1cccc2ccccc12	2
CCC(=O)Oc1ccc(C(=O)Nc2cccc(C(=O)NC(C)(C)C)c2)cc1	-5
COc1ccc(/C=C/c2ccncc2)cc1	-8
CC1=C(C(=O)OCc2ccc(C)cc2)C(c2ccc(O)c([N+](=O)[O-])c2)NC(=O)N1 (configuration not stated)	-89
COC(=O)C/C(O)=C(/N=Nc1cccc(C(F)(F)F)c1)C(=O)OC	-9
CCCCCNC(=O)C(C)Sc1ccc(Cl)cc1 (configuration not stated)	164
CCN(CC)C(NC(=O)c1ccccc1)C(=O)c1ccccc1 (configuration not stated)	-3
CCO/N=C(\C)c1c(O)c2ccccc2n(C)c1=O	4
CCCN1C(=O)/C(=C/c2ccc(N3CCCC3)c(C)c2)NC1=S	92*
O=C(CSc1nc2ccccc2s1)Nc1nccs1	-3
O=C(CN1CCN(c2ccccn2)CC1)N(c1ccccc1)c1ccc2ccccc2c1	178
Cc1ccccc1NC(=O)C(C)O/N=C/c1cccc([N+](=O)[O-])c1 (configuration not stated)	3
COc1ccc(/C(O)=C/c2nc3ccc(C(=O)NCCc4cccc(C)c4)cc3[nH]c2=O)cc1OC	107
O=C(CSc1nnc(-c2ccncc2)n1CC1CCCO1)NCc1ccccc1 (configuration not stated)	-8
Cc1cc(C2(c3ccc(O)c(C)c3)C(=O)Nc3ccccc32)ccc1O	127*
COCCCNC(=O)C1CC(=O)N(Cc2ccc(OC)cc2)C1 (configuration not stated)	3
C=CCc1ccc(OCC(O)CN2CCCCC2C)c(OC)c1 (configuration not stated)	6
CS(=O)(=O)N(CC(=O)NCCSCc1ccccc1)c1ccc2c(c1)OCO2	204*
CCn1c(=O)n(CC(=O)Nc2cc(OC)ccc2OC)c(=O)c2ccccc21	600*
Cc1cc(C)c(Cn2c(=O)n(CCCC(=O)NCc3ccco3)c(=O)c3ccccc32)c(C)c1	-5
Cc1ccc(/C(O)=C2/C(=O)C(=O)N(CCN3CCOCC3)C2c2ccccn2)cc1 (configuration not stated)	850*
CCNC(=O)CSc1nnc(-c2ccc(OC)cc2)n1CC(C)C	-9
CC(C)C(NS(=O)(=O)c1cccs1)C(=O)NCc1ccc2c(c1)OCO2 (configuration not stated)	162*
Cc1ccc(/C=C/C(=O)OC(C)C(=O)Nc2ncc(Cl)cc2Cl)o1 (configuration not stated)	-7

Bioassay records as filed in PubChem.
